Experimental data taken from publication PMC7439261 (ACS Omega, 2020).
Converted amounts (≈) assume the structure as drawn. “And” between values parts separate entries of the source, which are not always exact repeats. Equal entries are not always repeated.

Experiments:
[1] = tested on: test strains of H. pylori; assay: Broth dilution bioassay MIC/MBC, text summary over test strains; type: cell-based; settings: Helicobacter pylori; for MIC: ATCC51932
[2] = Sulforhodamine cytotoxicity assay, Jurkat; type: cell-based; settings: human, Jurkat cells
Outline: (§1)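 Cells were grown in EMEM with 10% FBS, 2 mM L-glutamine, 20 mM HEPES and antibiotics at 37 °C, 5% CO2. Passages were 4–20 for HeLa, MCF7 and Jurkat, and 2–5 for fibroblasts. Seeding per well for 24 h: HeLa 5×10^3, MCF7 and fibroblast 10^4, Jurkat 5×10^4. Test compound (0–200 mg/L, in DMSO) was added for 48 h. Cells were fixed with cold TCA, stained with 0.2% SRB, solubilised in 10 mM Tris and read at 492 nm. Camptothecin was the positive control. Triplicates, three independent experiments.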

H. pylori ATCC 43504 [3] = assay: Broth dilution bioassay MIC/MBC, ATCC 43504; type: cell-based; settings: Helicobacter pylori; for MIC: ATCC43504, 48 h; for MBC: ATCC43504, 72 h
H. pylori OX.22 = assay: Broth dilution bioassay MIC/MBC, OX.22; type: cell-based; settings: Helicobacter pylori; for MIC: OX.22, 48 h; for MBC: OX.22, 72 h
[4] = Sulforhodamine cytotoxicity assay, fibroblast; type: cell-based; settings: human, fibroblast cells derived from human foreskins
Outline: as §1

H. pylori OX.67 = assay: Broth dilution bioassay MIC/MBC, OX.67; type: cell-based, Helicobacter pylori; settings: Helicobacter pylori; for MIC: OX.67, 48 h, H. pylori OX.67, broth dilution, 48 h; for MBC: OX.67, 72 h
[5] = target: H. pylori ATCC 43504 urease (Helicobacter pylori, UniProt P69996); assay: Urease inhibition, salicylate-hypochlorite method; type: biochemical; settings: for slope ± SE: slope of dose-response curve of percentage of urease inhibition
Outline: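 Crude H. pylori ATCC 43504 urease, 0.25 μg (0.04 U), in EDTA–sodium phosphate buffer pH 7.3, was preincubated with test compound at 37 °C for 90 min at 50 rpm. Urea solution (10 mM, as added) was then incubated for 30 min. Ammonia was measured by the salicylate–nitroprusside/alkaline hypochlorite method at 625 nm. Thiourea was the reference inhibitor. IC50 is molar. Triplicates, three independent experiments.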

[6] = Sulforhodamine cytotoxicity assay, HeLa; type: cell-based; settings: human, HeLa cells
Outline: as §1

H. pylori OX.64 = assay: Broth dilution bioassay MIC/MBC, OX.64; type: cell-based, Helicobacter pylori; settings: Helicobacter pylori; for MIC: OX.64, 48 h, H. pylori OX.64, broth dilution, 48 h; for MBC: OX.64, 72 h
[7] = Sulforhodamine cytotoxicity assay, text summary over four cell lines; type: cell-based; settings: human
Outline: as §1

H. pylori ATCC 51932 = assay: Broth dilution bioassay MIC/MBC, ATCC 51932; type: cell-based; settings: Helicobacter pylori; for MIC: ATCC51932, 48 h; for MBC: ATCC51932, 72 h
[8] = Sulforhodamine cytotoxicity assay, MCF7; type: cell-based; settings: human, MCF7 cells
Outline: as §1

H. pylori OX.63 = assay: Broth dilution bioassay MIC/MBC, OX.63; type: cell-based, Helicobacter pylori; settings: Helicobacter pylori; for MIC: OX.63, 48 h, H. pylori OX.63, broth dilution, 48 h; for MBC: OX.63, 72 h
H. pylori ATCC 43504 [9] = assay: Time-killing assay; type: cell-based, Helicobacter pylori
Outline: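 H. pylori ATCC 43504 in 10% NBS-supplemented Brucella broth in 96-well plates, by broth microdilution. Inoculum suspension 5×10^6 CFU/mL; DMSO final ≤2.5%. Test compound was used at concentrations from MIC to MBC, alongside an untreated control. Viability was counted by plate colony count at 0, 6, 12, 18, 24, 36 and 48 h.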

[10] = tested on: H. pylori ATCC 43504 biofilm formation; assay: Biofilm formation inhibitory assay; type: cell-based, Helicobacter pylori; settings: 48 h; for antibiofilm activity: at test concentrations (sub-MICs)
H. pylori ATCC 43504 [11] = assay: Effect on morphology; type: cell-based, Helicobacter pylori
H. pylori OX.83 = assay: Broth dilution bioassay MIC/MBC, OX.83; type: cell-based, Helicobacter pylori; settings: Helicobacter pylori; for MIC: OX.83, 48 h, H. pylori OX.83, broth dilution, 48 h; for MBC: OX.83, 72 h
[12] = 1/2 × MIC (NRG 50 mg/L, MCT 75 mg/L)

H. pylori ATCC 43504 urease, sequence (P69996 whole entry): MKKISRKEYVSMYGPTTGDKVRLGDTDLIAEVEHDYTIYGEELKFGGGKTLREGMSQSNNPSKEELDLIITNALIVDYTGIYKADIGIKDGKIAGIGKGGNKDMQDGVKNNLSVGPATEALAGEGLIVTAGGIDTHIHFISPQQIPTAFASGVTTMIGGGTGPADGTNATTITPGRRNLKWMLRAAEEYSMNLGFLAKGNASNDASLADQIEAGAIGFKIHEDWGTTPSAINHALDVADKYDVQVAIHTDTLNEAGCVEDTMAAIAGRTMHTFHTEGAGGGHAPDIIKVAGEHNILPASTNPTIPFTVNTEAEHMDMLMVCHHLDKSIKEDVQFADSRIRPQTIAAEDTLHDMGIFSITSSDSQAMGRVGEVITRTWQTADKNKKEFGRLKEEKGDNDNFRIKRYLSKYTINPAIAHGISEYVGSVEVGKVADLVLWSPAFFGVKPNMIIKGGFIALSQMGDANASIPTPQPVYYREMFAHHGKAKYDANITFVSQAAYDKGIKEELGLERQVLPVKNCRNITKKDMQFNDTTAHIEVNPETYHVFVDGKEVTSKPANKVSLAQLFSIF
H. pylori ATCC 43504 urease, sequence (P14916 whole entry partner): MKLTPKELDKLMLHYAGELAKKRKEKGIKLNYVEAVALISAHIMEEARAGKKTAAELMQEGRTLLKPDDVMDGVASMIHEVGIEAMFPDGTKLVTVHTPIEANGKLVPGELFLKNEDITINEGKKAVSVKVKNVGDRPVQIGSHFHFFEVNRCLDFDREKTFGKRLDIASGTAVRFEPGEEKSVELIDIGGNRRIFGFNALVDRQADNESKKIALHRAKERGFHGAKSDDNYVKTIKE

SMILES | MIC [1] [µg/mL] | CC50 at 48 h [2] [µg/mL] | MIC (H. pylori ATCC 43504 [3]) [µg/mL] | MBC (H. pylori ATCC 43504 [3]) [µg/mL] | MIC (H. pylori OX.22) [µg/mL] | MBC (H. pylori OX.22) [µg/mL] | CC50 at 48 h [4] [µg/mL] | MIC (H. pylori OX.67) [µg/mL] | MBC (H. pylori OX.67) [µg/mL] | IC50 [5] [µM] | slope ± SE [5] | CC50 at 48 h [6] [µg/mL] | MIC (H. pylori OX.64) [µg/mL] | MBC (H. pylori OX.64) [µg/mL] | MIC (H. pylori ATCC 51932) [µg/mL] | MBC (H. pylori ATCC 51932) [µg/mL] | MIC (H. pylori OX.63) [µg/mL] | MBC (H. pylori OX.63) [µg/mL] | MIC (H. pylori OX.83) [µg/mL] | MBC (H. pylori OX.83) [µg/mL] | other results
O=c1cc(-c2ccc(O)c(O)c2)oc2cc(O)cc(O)c12 [LUT, luteolin] | 125 (≈ 437 µM) | 5.12 (≈ 17.9 µM) | 125 (≈ 437 µM) | 1250 (≈ 4370 µM) | 125 (≈ 437 µM) | 1250 (≈ 4370 µM) | 49.8 (≈ 174 µM) | 125 (≈ 437 µM) | 1250 (≈ 4370 µM) | 402 | 2.16 ± 0.080 | 8.36 (≈ 29.2 µM) | 125 (≈ 437 µM) | 1250 (≈ 4370 µM) | 125 (≈ 437 µM) | 1250 (≈ 4370 µM) | 125 (≈ 437 µM) | 1250 (≈ 4370 µM) | 125 (≈ 437 µM) | 1250 (≈ 4370 µM) | MBC [1]: 1250 µg/mL (≈ 4370 µM); CC50 at 48 h [7]: 5.12 to 49.8 µg/mL (≈ 17.9 to 174 µM); CC50 at 48 h [8]: 8.64 µg/mL (≈ 30.2 µM); reduction of viability (H. pylori ATCC 43504 [9]; four times the MIC, 12 h): ~3 log10; antibiofilm activity [10]: did not show antibiofilm activity; conversion to the coccoid form (H. pylori ATCC 43504 [11]; 500 mg/L): 14.7%; conversion to the coccoid form (H. pylori ATCC 43504 [11]; 1000 mg/L): 87.5%
O=c1c(O)c(-c2cc(O)c(O)c(O)c2)oc2cc(O)cc(O)c12 [MCT, myricetin] | 150 (≈ 471 µM) | 7.61 (≈ 23.9 µM) | 150 (≈ 471 µM) | 1250 (≈ 3930 µM) | 150 (≈ 471 µM) | 1250 (≈ 3930 µM) | 76.1 (≈ 239 µM) | 150 (≈ 471 µM) | 1250 (≈ 3930 µM) | 63 | 2.26 and 2.26 ± 0.070 | 36.8 (≈ 116 µM) | 150 (≈ 471 µM) | 1250 (≈ 3930 µM) | 150 (≈ 471 µM) | 1250 (≈ 3930 µM) | 150 (≈ 471 µM) | 1250 (≈ 3930 µM) | 150 (≈ 471 µM) | 1250 (≈ 3930 µM) | MBC [1]: 1250 µg/mL (≈ 3930 µM); concentration of complete inhibition of urease ([5]; Figure 5): 0.402 mM; CC50 at 48 h [7]: 7.61 to 76.1 µg/mL (≈ 23.9 to 239 µM); CC50 at 48 h [8]: 31.7 µg/mL (≈ 99.6 µM); reduction of viability (H. pylori ATCC 43504 [9]; at the MIC, 24 h): ~2.7 log10; reduction of viability (H. pylori ATCC 43504 [9]; eight times the MIC, 36 h): ~4.2 log10; reduction of biofilm formation [10, 12]: 39.5%; conversion to the coccoid form (H. pylori ATCC 43504 [11]; 500 mg/L): 15%; conversion to the coccoid form (H. pylori ATCC 43504 [11]; 1000 mg/L): 79%
O=C1C[C@@H](c2ccc(O)cc2)Oc2cc(O)cc(O)c21 [NRG, naringenin] | 100 (≈ 367 µM) | 46.6 (≈ 171 µM) | 100 (≈ 367 µM) | 1000 (≈ 3670 µM) | 100 (≈ 367 µM) | 1000 (≈ 3670 µM) | 133 (≈ 490 µM) | 100 (≈ 367 µM) | 1000 (≈ 3670 µM) | 575 | 1.38 ± 0.045 | 65.2 (≈ 239 µM) | 100 (≈ 367 µM) | 1000 (≈ 3670 µM) | 100 (≈ 367 µM) | 1000 (≈ 3670 µM) | 100 (≈ 367 µM) | 1000 (≈ 3670 µM) | 100 (≈ 367 µM) | 1000 (≈ 3670 µM) | CC50 at 48 h [7]: 46.6 to 133 µg/mL (≈ 171 to 490 µM); CC50 at 48 h [8]: 93.7 µg/mL (≈ 344 µM); reduction of viability (H. pylori ATCC 43504 [9]; at the MIC, 48 h): ~1 log10; reduction of viability (H. pylori ATCC 43504 [9]; five times the MIC, 24 h): ~2.5 log10; reduction of viability (H. pylori ATCC 43504 [9]; five times the MIC, 36 h): ~4 log10; reduction of biofilm formation [10, 12]: 85.9%; reduction of biofilm formation ([10]; 1/4 × MIC (NRG 25 mg/L)): 52.7%; conversion to the coccoid form (H. pylori ATCC 43504 [11]; 500 mg/L): 16.5%; conversion to the coccoid form (H. pylori ATCC 43504 [11]; 1000 mg/L): 95%
O=C(O)c1ccc(O)c(O)c1 [PCA, protocatechuic acid] | 250 (≈ 1620 µM) | > 200 | 250 (≈ 1620 µM) | 1500 (≈ 9730 µM) | 250 (≈ 1620 µM) | 1500 (≈ 9730 µM) | > 200 | 250 (≈ 1620 µM) | 1500 (≈ 9730 µM) | 486 | 2.00 ± 0.075 | > 200 | 250 (≈ 1620 µM) | 1500 (≈ 9730 µM) | 250 (≈ 1620 µM) | 1500 (≈ 9730 µM) | 250 (≈ 1620 µM) | 1500 (≈ 9730 µM) | 250 (≈ 1620 µM) | 1500 (≈ 9730 µM) | CC50 at 48 h [7]: > 200 µg/mL; CC50 at 48 h [8]: > 200 µg/mL; reduction of viability (H. pylori ATCC 43504 [9]; at the MIC, 36 h): ~2 log10; reduction of viability (H. pylori ATCC 43504 [9]; four times the MIC, 48 h): ~6 log10; antibiofilm activity [10]: did not show antibiofilm activity; conversion to the coccoid form (H. pylori ATCC 43504 [11]; 500 mg/L): not significantly different from that in the control group; conversion to the coccoid form (H. pylori ATCC 43504 [11]; 1000 mg/L): 12%
CC1(C)S[C@@H]2[C@H](NC(=O)[C@H](N)c3ccc(O)cc3)C(=O)N2[C@H]1C(=O)O [amoxicillin] |  |  | 0.031 (≈ 0.0848 µM) | 0.063 (≈ 0.172 µM) | 0.063 (≈ 0.172 µM) | 0.25 (≈ 0.684 µM) |  | 0.031 (≈ 0.0848 µM) | 0.125 (≈ 0.342 µM) |  |  |  | 0.031 (≈ 0.0848 µM) | 0.125 (≈ 0.342 µM) | 0.063 (≈ 0.172 µM) | 0.125 (≈ 0.342 µM) | 0.063 (≈ 0.172 µM) | 0.25 (≈ 0.684 µM) | 0.063 (≈ 0.172 µM) | 0.25 (≈ 0.684 µM) | 
